# Assay results reported in ChEMBL document CHEMBL4229382, “Phenylthiazoles with tert-Butyl side chain: Metabolically stable with anti-biofilm activity” (Eur J Med Chem, 2018).
# Calls of active or inactive are those of the source. The calls are words filed in the database; no cut-off is given here.
# Tests used:
# [1] = system: Staphylococcus aureus; test: Antibacterial activity against methicillin-resistant Staphylococcus aureus 2658 RCMB after 18 hrs by broth microdilution assay; format: functional
# Method in brief: (§1)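 Broth microdilution: inoculum from 0.5 McFarland suspension diluted to about 5 × 10^5 CFU/mL. Media were cation-adjusted Mueller-Hinton broth for staphylococci, brain heart infusion for E. faecium, and tryptone soya broth for E. faecalis, S. pneumoniae and L. monocytogenes.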
# [2] = system: Staphylococcus epidermidis; test: Antibacterial activity against methicillin-resistant Staphylococcus epidermidis NRS101 after 18 hrs by broth microdilution assay; format: functional; conditions: NRS101, 18 h; method in brief: as §1
# [3] = system: Staphylococcus aureus; test: Inhibition of biofilm formation in methicillin-resistant Staphylococcus aureus NRS384 USA300 at 1 time MIC after 24 hrs by crystal violet staining-based spectrophotometric analysis relative to control; parameters: scale not given: the % may be the effect or the level left
# [4] = system: Caco-2; test: Cytotoxicity against human Caco2 cells at 32 ug/ml after 2 hrs by MTS assay; format: cell-based; conditions: caco-2, 2 h
# Method in brief: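 Caco-2 cells grown in DMEM with 20% FBS, non-essential amino acids and penicillin-streptomycin, 37 °C, 5% CO2; exposed in triplicate to compounds (16, 32, 64 µg/mL) for 2 h; MTS added, 4 h further incubation, OD490 read; viability as percent of DMSO-treated controls; two independent experiments.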
# [5] = system: Staphylococcus aureus; test: Inhibition of biofilm formation in methicillin-resistant Staphylococcus aureus NRS384 USA300 at 2 times MIC after 24 hrs by crystal violet staining-based spectrophotometric analysis relative to control; parameters: scale not given: the % may be the effect or the level left
# [6] = system: Staphylococcus epidermidis; test: Bactericidal activity against methicillin-resistant Staphylococcus epidermidis NRS101 incubated fo 18 hrs followed by re-plating on tryptic soy agar plates at 37 degC for 18 hrs by broth microdilution assay; format: functional; conditions: NRS101, 18 h
# [7] = system: Staphylococcus aureus; test: Antibacterial activity against methicillin-sensitive Staphylococcus aureus ATCC 6538 after 18 hrs by broth microdilution assay; format: functional; conditions: ATCC 6538, 18 h; method in brief: as §1
# [8] = system: Staphylococcus aureus; test: Antibacterial activity against methicillin-resistant Staphylococcus aureus NRS123 USA400 assessed as reduction in bacterial growth after 2 to 4 hrs by time kill assay; format: functional, organism-based
# Method in brief: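 Samples taken at 0, 2, 4, 6, 8, 12 and 24 h were serially diluted in PBS, plated on TSA and incubated ≥18 h for viable CFU/mL. DMSO was the negative control; two independent experiments.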
# [9] = system: Staphylococcus aureus; test: Antibacterial activity against methicillin-resistant Staphylococcus aureus NRS385 after 18 hrs by broth microdilution assay; format: functional; conditions: NRS385, 18 h; method in brief: as §1
# [10] = system: Enterococcus faecium; test: Antibacterial activity against vancomycin-resistant Enterococcus faecium ATCC 700221 after 18 hrs by broth microdilution assay; format: functional; conditions: ATCC 700221, 18 h; method in brief: as §1
# [11] = system: Staphylococcus aureus; test: Antibacterial activity against methicillin-resistant Staphylococcus aureus NRS384 USA300 after 18 hrs by broth microdilution assay; format: functional; conditions: NRS384 USA300, 18 h; method in brief: as §1
# [12] = Safety index, ratio of cytotoxicity against human Caco2 cells at 32 ug/ml after 2 hrs by MTS assay to antibacterial activity against methicillin-resistant Staphylococcus aureus; format: toxicity, cell-based; conditions: Caco-2 cells
# [13] = system: Staphylococcus aureus; test: Inhibition of biofilm formation in methicillin-resistant Staphylococcus aureus NRS384 USA300 after 24 hrs by crystal violet staining-based spectrophotometric analysis
# [14] = system: Enterococcus faecalis; test: Antibacterial activity against vancomycin-resistant Enterococcus faecalis ATCC 51299 after 18 hrs by broth microdilution assay; format: functional; conditions: ATCC 51299, 18 h; method in brief: as §1
# [15] = system: Enterococcus faecium; test: Bactericidal activity against vancomycin-resistant Enterococcus faecium ATCC 700221 incubated fo 18 hrs followed by re-plating on tryptic soy agar plates at 37 degC for 18 hrs by broth microdilution assay; conditions: ATCC 700221, 18 h
smiles,measurement,setting,value
Cc1nc(-c2ccc(C(C)(C)C)cc2)sc1-c1ccnc(NC2CCCC2)n1,MIC,[1],> 50 µg/mL
Cc1nc(-c2ccc(C(C)(C)C)cc2)sc1-c1ccnc(N2CCC2)n1,MIC,[1],> 50 µg/mL
Cc1nc(-c2ccc(C(C)(C)C)cc2)sc1-c1ccnc(-c2cccnc2)n1,MIC,[1],> 50 µg/mL
CNc1nccc(-c2sc(-c3ccc(C(C)(C)C)cc3)nc2C)n1,MIC,[1],25 µg/mL
Cc1nc(-c2ccc(C(C)(C)C)cc2)sc1-c1ccnc(NC(=N)N2CCOCC2)n1,MIC,[2],4 µg/mL
same,Activity,[3],18.1%
same,Activity,[4],Non-Toxic
same,Activity,[5],28.3%
same,MBC,[6],4 µg/mL
same,MIC,[1],1.17 µg/mL
same,MIC,[7],4 µg/mL
same,Activity,[8],Active
same,MIC,[9],4 µg/mL
same,MIC,[10],4 µg/mL
same,MIC,[11],4 µg/mL
same,"selectivity ratio at 2 h, 32 ug/ml",[12],8 to 30
same,inhibition,[13],Dose-dependent effect
same,MIC,[14],4 µg/mL
same,MBC,[15],8 µg/mL
Cc1nc(-c2ccc(C(C)(C)C)cc2)sc1-c1ccnc(NC(=N)N2CCN(C)CC2)n1,MIC,[1],3.12 µg/mL
